# Tests used:
# Format in all cases: functional
# M21 [1] = assay: Cell cycle arrest in human M21 cells by accumulation at S phase at 3 uM after 24 hrs by flow cytometry
# In short: (§1)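 Exponentially growing M21 cells were exposed to drug (DMSO vehicle, <0.5% v/v) for 24 h, then collected and fixed with ice-cold ethanol. 5×10^5 cells were stained in PBS with 50 µg/mL propidium iodide plus 40 U/mL RNase A for 30 min at room temperature. Phase distribution was measured by flow cytometry.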
# M21 [2] = assay: Cell cycle arrest in human M21 cells by accumulation at G2/M phase at 3 uM after 24 hrs by flow cytometry; in short: as §1
# M21 [3] = assay: Cell cycle arrest in human M21 cells by accumulation at G0/G1 phase at 3 uM after 24 hrs by flow cytometry; in short: as §1
# HT-29 = assay: Antiproliferative activity against human HT29 cells after 48 hrs; conditions: HT-29, 48 h
# In short: (§2)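 NCI-style sulforhodamine B growth assay. Cells in high-glucose DMEM with 5% iron-supplemented bovine calf serum were preincubated 24 h at 37 °C, 5% CO2. Drugs in DMSO (final <0.5%) were added at 0.1–100 µM final for 48 h. Cells were fixed with cold TCA (10% final, 60 min, 4 °C), stained with 0.1% SRB, solubilized in 20 mM Tris, and read at 585 nm against a day-0 plate. GI50 was taken; at least two runs in triplicate.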
# M21 [4] = assay: Cell cycle arrest in human M21 cells by accumulation at G0/G1 phase at 10 uM after 24 hrs by flow cytometry; in short: as §1
# M21 [5] = assay: Antiproliferative activity against human M21 cells after 48 hrs; conditions: M21, 48 h; in short: as §2
# M21 [6] = assay: Cell cycle arrest in human M21 cells by accumulation at S phase at 10 uM after 24 hrs by flow cytometry; in short: as §1
# M21 [7] = assay: Induction of apoptosis in human M21 cells at 10 uM
# M21 [8] = assay: Induction of apoptosis in human M21 cells at 3 uM
# MCF7 = assay: Antiproliferative activity against human MCF7 cells after 48 hrs; conditions: MCF7, 48 h; in short: as §2
# M21 [9] = assay: Cell cycle arrest in human M21 cells by accumulation at G2/M phase at 10 uM after 24 hrs by flow cytometry; in short: as §1
# M21 [10] = assay: Cell cycle arrest in human M21 cells by accumulation at G0/G1 phase at 15 uM after 24 hrs by flow cytometry; in short: as §1
# M21 [11] = assay: Cell cycle arrest in human M21 cells by accumulation at G2/M phase at 5 uM after 24 hrs by flow cytometry; in short: as §1
# M21 [12] = assay: Cell cycle arrest in human M21 cells by accumulation at G0/G1 phase at 5 uM after 24 hrs by flow cytometry; in short: as §1
# M21 [13] = assay: Cell cycle arrest in human M21 cells by accumulation at S phase at 5 uM after 24 hrs by flow cytometry; in short: as §1
# M21 [14] = assay: Cell cycle arrest in human M21 cells by accumulation at S phase at 15 uM after 24 hrs by flow cytometry; in short: as §1
# M21 [15] = assay: Induction of apoptosis in human M21 cells at 15 uM
# M21 [16] = assay: Induction of apoptosis in human M21 cells at 5 uM
# M21 [17] = assay: Cell cycle arrest in human M21 cells by accumulation at G2/M phase at 15 uM after 24 hrs by flow cytometry; in short: as §1
# M21 [18] = assay: Cell cycle arrest in human M21 cells by accumulation at S phase at 7 uM after 24 hrs by flow cytometry; in short: as §1
# M21 [19] = assay: Induction of apoptosis in human M21 cells at 21 uM
# M21 [20] = assay: Cell cycle arrest in human M21 cells by accumulation at G0/G1 phase at 7 uM after 24 hrs by flow cytometry; in short: as §1
# M21 [21] = assay: Cell cycle arrest in human M21 cells by accumulation at G2/M phase at 175 uM after 24 hrs by flow cytometry; in short: as §1
# M21 [22] = assay: Cell cycle arrest in human M21 cells by accumulation at G0/G1 phase at 21 uM after 24 hrs by flow cytometry; in short: as §1
# M21 [23] = assay: Cell cycle arrest in human M21 cells by accumulation at G2/M phase at 21 uM after 24 hrs by flow cytometry; in short: as §1
# M21 [24] = assay: Induction of apoptosis in human M21 cells at 7 uM
# M21 [25] = assay: Induction of apoptosis in human M21 cells at 175 uM
# M21 [26] = assay: Cell cycle arrest in human M21 cells by accumulation at S phase at 21 uM after 24 hrs by flow cytometry; in short: as §1
# M21 [27] = assay: Cell cycle arrest in human M21 cells by accumulation at S phase at 175 uM after 24 hrs by flow cytometry; in short: as §1
# M21 [28] = assay: Cell cycle arrest in human M21 cells by accumulation at G2/M phase at 7 uM after 24 hrs by flow cytometry; in short: as §1
# M21 [29] = assay: Cell cycle arrest in human M21 cells by accumulation at G0/G1 phase at 175 uM after 24 hrs by flow cytometry; in short: as §1
# M21 [30] = assay: Cell cycle arrest in human M21 cells by accumulation at S phase at 1.2 uM after 24 hrs by flow cytometry; in short: as §1
# M21 [31] = assay: Cell cycle arrest in human M21 cells by accumulation at G2/M phase at 4 uM after 24 hrs by flow cytometry; in short: as §1
# M21 [32] = assay: (§3) Cell cycle arrest in human M21 cells by accumulation at G0/G1 phase at 1.2 uM after 24 hrs by flow cytometry; in short: as §1
# M21 [33] = assay: Induction of apoptosis in human M21 cells at 1.2 uM
# M21 [34] = assay: Induction of apoptosis in human M21 cells at 4 uM
# M21 [35] = assay: Cell cycle arrest in human M21 cells by accumulation at S phase at 4 uM after 24 hrs by flow cytometry; in short: as §1
# M21 [36] = assay: Cell cycle arrest in human M21 cells by accumulation at G0/G1 phase at 4 uM after 24 hrs by flow cytometry; in short: as §1
# M21 [37] = assay: as §3; in short: as §1; remark: listed apart in the source
SMILES,GI50 (HT-29),GI50 (MCF7),GI50 (M21 [5]),further results
O=C(O)CCCCCc1cccc(NC(=O)NCCCl)c1,35.9 µM,> 100 µM,47.5 µM,–
CCOC(=O)CCCCCc1cccc(NC(=O)NCCCl)c1,19.8 µM,22.5 µM,17.7 µM,–
CC(=O)c1cccc(NC(=O)NCCCl)c1,> 100 µM,> 100 µM,> 100 µM,–
COC(=O)c1cccc(NC(=O)NCCCl)c1,80.2 µM,> 100 µM,86.2 µM,–
CCOC(=O)c1cccc(NC(=O)NCCCl)c1,> 100 µM,> 100 µM,96.4 µM,–
COC(=O)CCCCc1cccc(NC(=O)NCCCl)c1,8.1 µM,15.1 µM,7.3 µM,Activity (M21 [18]): 36%; Activity (M21 [19]): 6%; Activity (M21 [20]): 46%; Activity (M21 [21]): 62%; Activity (M21 [22]): 40%; Activity (M21 [23]): 20%; Activity (M21 [24]): 4%; Activity (M21 [25]): 19%; Activity (M21 [26]): 34%; Activity (M21 [27]): 1%; Activity (M21 [28]): 14%; Activity (M21 [29]): 18%
O=C(O)Cc1cccc(NC(=O)NCCCl)c1,> 100 µM,> 100 µM,> 100 µM,–
O=C(NCCCl)Nc1cccc(C(=O)O)c1,68.1 µM,82.9 µM,67.9 µM,–
CCOC(=O)CCCCc1cccc(NC(=O)NCCCl)c1,8.2 µM,8.7 µM,11 µM,–
CCOC(=O)Cc1cccc(NC(=O)NCCCl)c1,> 100 µM,> 100 µM,> 100 µM,–
NC(=O)c1cccc(NC(=O)NCCCl)c1,> 100 µM,> 100 µM,> 100 µM,–
NC(=O)Cc1cccc(NC(=O)NCCCl)c1,> 100 µM,> 100 µM,> 100 µM,–
COC(=O)Cc1cccc(NC(=O)NCCCl)c1,82.7 µM,> 100 µM,> 100 µM,–
O=C(O)CCCCc1cccc(NC(=O)NCCCl)c1,> 100 µM,> 100 µM,> 100 µM,–

# Molecules with a lower GI50 (HT-29), results first:
GI50 (HT-29),GI50 (MCF7),SMILES,GI50 (M21 [5]),further results
0.96 µM,1.6 µM,CCCCCc1cccc(NC(=O)NCCCl)c1,0.87 µM,Activity (M21 [1]): 11%; Activity (M21 [2]): 50%; Activity (M21 [3]): 14%; Activity (M21 [4]): 6%; Activity (M21 [6]): 7%; Activity (M21 [7]): 31%; Activity (M21 [8]): 18%; Activity (M21 [9]): 49%
0.84 µM,1.9 µM,COCCCCCc1cccc(NC(=O)NCCCl)c1,0.94 µM,Activity (M21 [1]): 14%; Activity (M21 [2]): 37%; Activity (M21 [3]): 29%; Activity (M21 [4]): 7%; Activity (M21 [6]): 9%; Activity (M21 [7]): 24%; Activity (M21 [8]): 14%; Activity (M21 [9]): 52%
5.7 µM,21.8 µM,NC(=O)CCCCCc1cccc(NC(=O)NCCCl)c1,8.9 µM,–
3.6 µM,11.2 µM,NC(=O)CCCCc1cccc(NC(=O)NCCCl)c1,5.7 µM,–
0.6 µM,2 µM,CC(=O)CCCCc1cccc(NC(=O)NCCCl)c1,1.1 µM,Activity (M21 [10]): 6%; Activity (M21 [11]): 25%; Activity (M21 [12]): 44%; Activity (M21 [13]): 13%; Activity (M21 [14]): 10%; Activity (M21 [15]): 23%; Activity (M21 [16]): 11%; Activity (M21 [17]): 53%
0.9 µM,3.9 µM,CC(=O)CCCCCc1cccc(NC(=O)NCCCl)c1,2.1 µM,Activity (M21 [10]): 11%; Activity (M21 [11]): 48%; Activity (M21 [12]): 10%; Activity (M21 [13]): 18%; Activity (M21 [14]): 18%; Activity (M21 [15]): 16%; Activity (M21 [16]): 21%; Activity (M21 [17]): 53%
7.2 µM,10.2 µM,COC(=O)CCCCCc1cccc(NC(=O)NCCCl)c1,7.1 µM,Activity (M21 [18]): 37%; Activity (M21 [19]): 5%; Activity (M21 [20]): 45%; Activity (M21 [21]): 72%; Activity (M21 [22]): 49%; Activity (M21 [23]): 15%; Activity (M21 [24]): 4%; Activity (M21 [25]): 19%; Activity (M21 [26]): 31%; Activity (M21 [27]): 1%; Activity (M21 [28]): 14%; Activity (M21 [29]): 8%
0.16 µM,0.48 µM,O=C(NCCCl)Nc1cccc(CCCCCO)c1,0.27 µM,Activity (M21 [30]): 11%; Activity (M21 [31]): 53%; Activity (M21 [32]): 50%; Activity (M21 [33]): 12%; Activity (M21 [34]): 27%; Activity (M21 [35]): 7%; Activity (M21 [36]): 6%; Activity (M21 [37]): 50%
